Compound activity: PubChem, several laboratories
Hits are enriched below; roughly 3.7% of the tested compounds scored in any of these assays.
OX1R antag-1: blocks the human orexin 1 receptor; O43613; OX1R-expressing cells, FRET antagonist read-out; inhibition, % at 6.6 µM; 330,000 tested, 1.8% active; in the data active = inhibition mostly above about 38%, no sharp cut-off; inactive = mostly below about 40%
CHO parental Ca: counter-screen for OX1R antagonists: effect in parental CHO cells. parental CHO-K1, ATP-induced calcium, Fluo-8 fluorescence. AID 463079. 330,000 tested, 0.63% active. inhibition, % at 5.6 µM;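 active = inhibition above that plate's mean sample inhibition plus 3 SD, cut at about 26% in these data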
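Test system: untransfected parental CHO cell line; also added: ATP stimulus; dosing: 5.6 µM, single dose; signal: calcium-sensitive Fluo-8 fluorescence; measure: percent inhibition of ATP-evoked calcium rise, normalized to controls; benchmarks: low control ATP plus DMSO, high control DMSO only; replication: one well per compound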
PGE2 EP2 inh: EP2 receptor (human) inhibition | 260,000 tested, 0.52% active | C6 glioma cells expressing human EP2, cAMP TR-FRET; cells stimulated with saturating PGE2 | inhibition, % at 25 µM | P43116;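 active = percent inhibition above 40 after rounding to a whole number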;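 note: rat C6 glioma host cells with rolipram phosphodiesterase inhibitor present; the protocol text gives 20 µM as final concentration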
Target sequence (P43116 whole entry, looked up): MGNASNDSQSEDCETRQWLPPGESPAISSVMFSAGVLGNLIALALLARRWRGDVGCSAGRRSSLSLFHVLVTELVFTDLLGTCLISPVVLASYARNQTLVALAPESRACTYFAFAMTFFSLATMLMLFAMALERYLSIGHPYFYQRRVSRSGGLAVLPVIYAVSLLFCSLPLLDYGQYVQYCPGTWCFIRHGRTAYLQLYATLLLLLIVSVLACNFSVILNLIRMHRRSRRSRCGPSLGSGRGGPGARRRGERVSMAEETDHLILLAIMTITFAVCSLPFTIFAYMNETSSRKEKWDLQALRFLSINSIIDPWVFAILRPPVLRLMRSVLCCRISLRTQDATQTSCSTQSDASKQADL
OX1R antag-2: blocks the human orexin 1 receptor | CHO/OX1R cells, Fluo-8 calcium fluorescence, orexin A | inhibition, % at 5 µM | 330,000 tested, 0.43% active;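 active = inhibition above its plate's threshold, mean inhibition of all tested compounds on the plate plus 3 SD, cut at about 37% in these data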
GPR7 antag: human neuropeptides B/W receptor 1 antagonism | P48145 | inhibition, % at 4.4 µM | AID 1861 | 290,000 tested, 1.1% active | GPR7-expressing cells, fluorescence antagonist assay; in the data active = inhibition above about 16%, passing the limit was not always enough;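 note: cells stimulated with the agonist NPW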
Target sequence (P48145 whole entry, looked up): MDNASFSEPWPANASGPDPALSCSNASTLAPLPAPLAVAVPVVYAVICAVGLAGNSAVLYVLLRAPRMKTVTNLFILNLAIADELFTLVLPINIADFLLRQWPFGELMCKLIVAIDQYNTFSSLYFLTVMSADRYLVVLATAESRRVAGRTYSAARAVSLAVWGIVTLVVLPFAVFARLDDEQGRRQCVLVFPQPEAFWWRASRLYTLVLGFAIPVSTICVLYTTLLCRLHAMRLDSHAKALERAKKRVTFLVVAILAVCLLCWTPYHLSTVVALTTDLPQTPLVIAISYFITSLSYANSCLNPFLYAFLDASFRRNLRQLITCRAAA
EP2 mod: modulates human prostaglandin E2 receptor EP2 signaling; 260,000 tested, 0.83% active; EP2-expressing cells, cAMP HTRF FRET, PGE2 co-stimulation; P43116; induction, % at 25 µM;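 active = compounds whose cAMP rise, as percent of the full-agonist control response, exceeds 60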;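 note: rat C6 glioma line stably carrying human EP2 under a CMV promoter; the protocol text gives 20 µM as final concentration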
Hits are given with their value; i = inactive; nt = no result shown.

SMILES	OX1R antag-1	CHO parental Ca	PGE2 EP2 inh	OX1R antag-2	GPR7 antag	EP2 mod
CCc1cc2ccc(OC)cc2nc1SCC(=O)NCCc1ccc(OC)c(OC)c1	nt	nt	i	nt	nt	74
N#CCCN1CCN(C2=NC(=O)/C(=C\c3cccs3)S2)CC1	42.0	i	i	i	i	i
COCC(C)NC(=O)CCc1nnc(C2(c3ccc(Cl)cc3)CCC2)o1 (stereo unspecified)	i	i	i	i	i	i
CCC[n+]1cccc2c3ccccc3ccc21	nt	nt	i	nt	nt	i
COC(=O)c1sccc1NC(=O)c1c(Cl)cccc1Cl	i	i	nt	i	i	nt
CN(C)c1cccc2c1C(=O)c1ccccc1C2=O	46	i	i	i	i	i
COc1ccc(NC(=O)c2c(OC)cccc2OC)c(OC)c1	45.5	i	i	i	i	i
O=c1[nH]c2cc3c(cc2cc1C(c1nnnn1C1CCCC1)N1CCCCCC1)OCCO3 (stereo unspecified)	nt	nt	i	nt	nt	81
CCOC(=O)c1cc(OC(=O)c2ccccc2)n(-c2ccccc2)n1	i	i	i	i	i	61.7
Cc1ccccc1C(=O)NC1CCN(C(=O)Nc2ccc(F)cc2)CC1	i	i	nt	i	i	nt
COc1ccc(O)c(CN2CCCC(C(=O)Nc3cccc(-n4cccn4)c3)C2)c1 (stereo unspecified)	nt	nt	nt	nt	i	nt
S=C(Nc1ccc2c(c1)Cc1ccccc1-2)Nc1ccc2c(c1)Cc1ccccc1-2	nt	nt	55.3	nt	nt	i
COC(=O)c1ccc(C(=O)OC)c(NC(=O)CSc2nc(-c3ccco3)cc(C(F)(F)F)n2)c1	nt	nt	nt	nt	i	nt
CCOC(=O)C1C(=O)C=C(/C=C/c2ccc(N(C)C)cc2)CC1c1ccccc1 (stereo unspecified)	i	40.7	i	i	i	i
CCCNC(=O)Cn1c(=O)/c(=C\c2ccc(-c3ccc([N+](=O)[O-])cc3)o2)s/c1=C\C(=O)C(C)(C)C	i	59	i	75	i	i
Fc1ccccc1/C=C/c1ccc2ccccc2n1	72	i	i	i	i	i
COc1ccc(-c2cc(C(=O)Nc3c(Cl)cc(Cl)cc3Cl)c3ccccc3n2)cc1OC	i	i	i	i	i	i
CC(=O)NC1CCCc2c1cnn2-c1ccc(C(C)(C)C)cc1 (stereo unspecified)	i	i	nt	i	i	nt
O=C(COc1ccc(-n2ccnc2)cc1)Nc1cccc(Cl)c1	i	i	i	i	i	i
O=C(O)c1ccc(N2C(=O)c3cccc4c(C(=O)O)ccc(c34)C2=O)cc1	i	i	i	i	i	i
Cc1nn(CC(=O)NCCN2CCCCCC2)c(=O)c2nn(-c3ccccc3)c(C)c12	i	i	nt	i	i	nt
O=C(OCC(=O)N1CCCC1)c1ccc(Cl)c([N+](=O)[O-])c1	65.0	i	nt	i	i	nt
COc1ccc(Cc2nc3ccc(C(=O)NCCc4ccncc4)cc3o2)cc1OC	i	i	nt	i	i	nt
N#Cc1c(NC(=O)C(F)(F)F)sc2c3c(=O)c4ccccc4c(=O)c=3oc3ccccc3c12	nt	nt	42	nt	nt	i
Cc1cccc(C)c1NC(=O)c1sccc1SCc1cccc(C(F)(F)F)c1	i	52.6	i	37.0	i	i
SMILES	OX1R antag-1	CHO parental Ca	PGE2 EP2 inh	OX1R antag-2	GPR7 antag	EP2 mod
Cc1ccc(-c2nc3cc(Cl)ccc3o2)cc1	i	i	i	i	i	i
CSc1nsc(SCC(=O)N2CCc3ccccc32)n1	i	i	i	i	i	i
CCCCC1(C)OC(=O)C(=Cc2ccc(-c3ccc(Cl)c(C(=O)O)c3)o2)C(=O)O1 (stereo unspecified)	i	i	i	i	i	i
CCCCC(CC)C(=O)Nc1ccc(S(=O)(=O)N2CCCC2)cc1 (stereo unspecified)	i	i	nt	i	i	nt
CCn1cc(C(=O)N2CCN(c3ccc([N+](=O)[O-])cc3)CC2)c(=O)c2ccc(C)nc21	45	i	i	i	i	i
Cc1ccccc1NC(=O)CSc1nnc2ccc(-c3cccnc3)nn12	54	i	nt	i	nt	nt
CCc1cc2ccccc2nc1SCC(=O)Nc1ccccc1Cl	nt	nt	i	nt	nt	69.0
Cc1ccccc1Cn1cc(NC(=O)c2noc3c2CC(C(C)(C)C)CC3)cn1 (stereo unspecified)	i	i	i	i	i	i
CCc1c(O)nc2ccccn2c1=O	i	i	i	i	i	i
CCCCOc1ccccc1NC(=O)c1ccco1	i	i	i	i	i	i
O=C(Cn1nnc(-c2ccccc2)n1)Nc1ccccc1N1CCOCC1	i	i	i	i	i	i
CCN(Cc1ccccc1)C(=O)Cn1c(=O)n(CC(=O)NCc2ccco2)c(=O)c2sccc21	52	i	i	i	i	i
C[C@H](CCC(=O)NN)[C@@H]1CC[C@@H]2[C@H]3CC[C@H]4C[C@@H](O)CC[C@]4(C)[C@@H]3CC[C@]21C	nt	nt	49	nt	nt	i
COCCCN1C(=O)c2ccc(C(=O)NCc3ccccn3)cc2C1=O	38.8	i	nt	i	i	nt
COC(=O)c1ccc(CSc2nnc(N)s2)cc1	i	i	i	i	19	i
CC1CCN(S(=O)(=O)c2ccc(F)c(C(=O)O)c2)CC1	i	i	i	i	i	i
CCOC(=O)c1c(C)[nH]c(C)c1C(=O)COc1ncnc2cc([N+](=O)[O-])ccc12	75	i	i	i	i	i
CC(C)C(=O)N1CCN(c2ccc(NC(=O)c3ccc([N+](=O)[O-])o3)cc2Cl)CC1	nt	nt	115.8	nt	i	i
Cc1ccccc1C(=O)c1c[nH]c(C(=O)NCCc2ccccn2)c1	i	i	i	i	i	i
COC(=O)c1cc2c(C)cc3ccc(C)cn3c-2c1C(=O)OC	i	i	i	i	i	i
CCCCNc1nc2ccccc2nc1NS(=O)(=O)c1ccc(F)cc1	i	i	nt	i	i	nt
COc1cccc(CNC(=O)CN2C(=O)CSc3ccc(S(=O)(=O)N4CCOCC4)cc32)c1	37	i	nt	i	i	nt
COC(=O)c1cccc(NC(=O)CSc2nnc3c4c(C)c(C)sc4nc(C(C)C)n23)c1	nt	nt	i	nt	nt	i
CCCn1c(Cc2ccccc2)nnc1SC(C)C(=O)NC1CC1 (stereo unspecified)	i	i	nt	i	nt	nt
Nc1c(O)cccc1C(=O)O	61	i	i	i	nt	nt
CCN1C(=C2C(=O)c3ccccc3C2=O)C=Cc2ccccc21	62	i	i	i	i	i
COc1ccc2cc3cc(C(=O)NCC4CCCO4)oc3nc2c1 (stereo unspecified)	74	i	i	i	i	i
COc1ccc(-c2noc(CCC(=O)NCCCN3CCC(Cc4ccccc4)CC3)n2)cc1	i	i	i	i	28.9	i
O=C(O)c1ccc(CNCc2ccccc2Cl)cc1	i	i	i	i	i	i
CCOC(=O)C(=CNc1ccc(C(F)(F)F)cc1Cl)C(=O)OCC	i	i	i	i	i	68.6
